ChEMBL document CHEMBL1240382, “Elucidation of the pharmacokinetic/pharmacodynamic determinant of colistin activity against Pseudomonas aeruginosa in murine thigh and lung infection models” (Antimicrob Agents Chemother, 2010)

Experiments:
[1] = system: Pseudomonas aeruginosa; test: Antimicrobial activity against Pseudomonas aeruginosa ATCC 27853 infected in neutropenic Swiss mouse thigh infection model assessed as reduction in bacterial burden relative to control; assay type: functional, organism-based; conditions: Thigh muscle
How it was run: (§1)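 Neutropenic thigh-infected Swiss mice; colistin (sulfate) s.c. started 2 h after inoculation, 5–40 mg/kg per dose every 3, 6, 8, 12 or 24 h (5–160 mg/kg/day), two mice per regimen. Killed 24 h after treatment start; each thigh homogenized and plated on nutrient agar; log10 CFU/thigh, lower count limit 100 CFU; change versus 2 h burden.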

[2] = system: Pseudomonas aeruginosa; test: Antimicrobial activity against Pseudomonas aeruginosa PAO1 infected in neutropenic Swiss mouse thigh infection model assessed as reduction in bacterial burden relative to control; assay type: functional, organism-based; conditions: Thigh muscle; how it was run: as §1
[3] = system: Pseudomonas aeruginosa; test: Antimicrobial activity against Pseudomonas aeruginosa isolate 19056 infected in neutropenic Swiss mouse thigh infection model assessed as reduction in bacterial burden relative to control; assay type: functional, organism-based; conditions: Thigh muscle; how it was run: as §1
[4] = system: Pseudomonas aeruginosa; test: Antimicrobial activity against Pseudomonas aeruginosa ATCC 27853 infected in neutropenic Swiss mouse lung infection model assessed as reduction in bacterial burden relative to control; assay type: functional, organism-based
How it was run: (§2)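 Neutropenic lung-infected Swiss mice; colistin (sulfate) s.c. from 2 h post-inoculation, 5–40 mg/kg per dose every 6, 8, 12 or 24 h. Killed 24 h after treatment start; lungs homogenized in saline and plated; log10 CFU/lung (limit 220 CFU); change versus 2 h burden.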

[5] = system: Pseudomonas aeruginosa; test: Antimicrobial activity against Pseudomonas aeruginosa PAO1 infected in neutropenic Swiss mouse lung infection model assessed as reduction in bacterial burden relative to control; assay type: functional, organism-based; how it was run: as §2
[6] = system: Pseudomonas aeruginosa; test: Antimicrobial activity against Pseudomonas aeruginosa isolate 19056 infected in neutropenic Swiss mouse lung infection model assessed as reduction in bacterial burden relative to control; assay type: functional, organism-based; how it was run: as §2
[7] = fAUC/MIC in Pseudomonas aeruginosa ATCC 27853 infected Swiss mouse thigh infection model assessed as induction of static antimicrobial effect after 24 hrs; assay type: functional
How it was run: (§3)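 Unbound single-dose profiles superimposed to give 24-h fAUC (trapezoidal) per regimen, divided by MIC; log10 CFU per thigh or lung at 24 h fitted to inhibitory sigmoid Emax model by nonlinear least squares; fAUC/MIC for stasis (24-h count equal to treatment-start count) and 1-, 2-, 3-log10 kill derived from fitted parameters.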

[8] = fAUC/MIC in Pseudomonas aeruginosa ATCC 27853 infected Swiss mouse thigh infection model assessed as 1-log10 kill after 24 hrs; assay type: functional; how it was run: as §3
[9] = fAUC/MIC in Pseudomonas aeruginosa ATCC 27853 infected Swiss mouse thigh infection model assessed as 2-log10 kill after 24 hrs; assay type: functional; how it was run: as §3
[10] = fAUC/MIC in Pseudomonas aeruginosa ATCC 27853 infected Swiss mouse thigh infection model assessed as 3-log10 kill after 24 hrs; assay type: functional; how it was run: as §3
[11] = fAUC/MIC in Pseudomonas aeruginosa PAO1 infected Swiss mouse thigh infection model assessed as induction of static antimicrobial effect after 24 hrs; assay type: functional
[12] = fAUC/MIC in Pseudomonas aeruginosa PAO1 infected Swiss mouse thigh infection model assessed as 1-log10 kill after 24 hrs; assay type: functional; how it was run: as §3
[13] = fAUC/MIC in Pseudomonas aeruginosa PAO1 infected Swiss mouse thigh infection model assessed as 2-log10 kill after 24 hrs; assay type: functional
[14] = fAUC/MIC in Pseudomonas aeruginosa PAO1 infected Swiss mouse thigh infection model assessed as 3-log10 kill after 24 hrs; assay type: functional
[15] = fAUC/MIC in Pseudomonas aeruginosa isolate 19056 infected Swiss mouse thigh infection model assessed as induction of static antimicrobial effect after 24 hrs; assay type: functional
[16] = fAUC/MIC in Pseudomonas aeruginosa isolate 19056 infected Swiss mouse thigh infection model after assessed as 1-log10 kill 24 hrs; assay type: functional
[17] = fAUC/MIC in Pseudomonas aeruginosa isolate 19056 infected Swiss mouse thigh infection model after assessed as 2-log10 kill after 24 hrs; assay type: functional
[18] = fAUC/MIC in Pseudomonas aeruginosa isolate 19056 infected Swiss mouse thigh infection model after assessed as 3-log10 kill after 24 hrs; assay type: functional
[19] = fAUC/MIC in Pseudomonas aeruginosa ATCC 27853 infected Swiss mouse lung infection model assessed as induction of static antimicrobial effect after 24 hrs; assay type: functional; how it was run: as §3
[20] = fAUC/MIC in Pseudomonas aeruginosa ATCC 27853 infected Swiss mouse lung infection model assessed as 1-log10 kill after 24 hrs; assay type: functional; how it was run: as §3
[21] = fAUC/MIC in Pseudomonas aeruginosa ATCC 27853 infected Swiss mouse lung infection model assessed as 2-log10 kill after 24 hrs; assay type: functional; how it was run: as §3
[22] = fAUC/MIC in Pseudomonas aeruginosa ATCC 27853 infected Swiss mouse lung infection model assessed as 3-log10 kill after 24 hrs; assay type: functional; how it was run: as §3
[23] = fAUC/MIC in Pseudomonas aeruginosa PAO1 infected Swiss mouse lung infection model assessed as induction of static antimicrobial effect after 24 hrs; assay type: functional; how it was run: as §3
[24] = fAUC/MIC in Pseudomonas aeruginosa PAO1 infected Swiss mouse lung infection model assessed as 1-log10 kill after 24 hrs; assay type: functional; how it was run: as §3
[25] = fAUC/MIC in Pseudomonas aeruginosa PAO1 infected Swiss mouse lung infection model assessed as 2-log10 kill after 24 hrs; assay type: functional; how it was run: as §3
[26] = fAUC/MIC in Pseudomonas aeruginosa PAO1 infected Swiss mouse lung infection model assessed as 3-log10 kill after 24 hrs; assay type: functional; how it was run: as §3
[27] = fAUC/MIC in Pseudomonas aeruginosa isolate 19056 infected Swiss mouse lung infection model assessed as induction of static antimicrobial effect after 24 hrs; assay type: functional
[28] = fAUC/MIC in Pseudomonas aeruginosa isolate 19056 infected Swiss mouse lung infection model assessed as 1-log10 kill after 24 hrs; assay type: functional
[29] = fAUC/MIC in Pseudomonas aeruginosa isolate 19056 infected Swiss mouse lung infection model assessed as 2-log10 kill after 24 hrs; assay type: functional
[30] = fAUC/MIC in Pseudomonas aeruginosa isolate 19056 infected Swiss mouse lung infection model assessed as 3-log10 kill after 24 hrs; assay type: functional
[31] = system: Pseudomonas aeruginosa; test: Antimicrobial activity against Pseudomonas aeruginosa ATCC 27853 in neutropenic Swiss mouse thigh infection model assessed as bacterial load in mouse thigh after 2 hrs; assay type: functional, organism-based; conditions: Thigh muscle
How it was run: (§4)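 Thigh model: female Swiss mice (22–26 g) made neutropenic with cyclophosphamide i.p. (150 mg/kg day −4, 100 mg/kg day −1). Under isoflurane, ~10^7 CFU/ml early-log suspension injected i.m. (50 µl per posterior thigh). Untreated controls killed 2 h post-inoculation; thighs homogenized in saline, filtered, serially diluted, plated on nutrient agar, counted after 24 h at 37°C; log10 CFU/thigh.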

[32] = system: Pseudomonas aeruginosa; test: Antimicrobial activity against Pseudomonas aeruginosa PAO1 in neutropenic Swiss mouse thigh infection model assessed as bacterial load in mouse thigh after 2 hrs; assay type: functional, organism-based; conditions: Thigh muscle; how it was run: as §4
[33] = system: Pseudomonas aeruginosa; test: Antimicrobial activity against Pseudomonas aeruginosa isolate 19056 in neutropenic Swiss mouse thigh infection model assessed as bacterial load in mouse thigh after 2 hrs; assay type: functional, organism-based; conditions: Thigh muscle; how it was run: as §4
[34] = system: Pseudomonas aeruginosa; test: Antimicrobial activity against Pseudomonas aeruginosa ATCC 27853 in neutropenic Swiss mouse thigh infection model assessed as bacterial load in mouse thigh at 40 mg/kg, sc after 24 hrs; assay type: functional, organism-based; design: dose 40 mg/kg; how it was run: as §1
[35] = system: Pseudomonas aeruginosa; test: Antimicrobial activity against Pseudomonas aeruginosa PAO1 in neutropenic Swiss mouse thigh infection model assessed as bacterial load in mouse thigh at 40 mg/kg, sc after 24 hrs; assay type: functional, organism-based; design: dose 40 mg/kg; how it was run: as §1
[36] = system: Pseudomonas aeruginosa; test: Antimicrobial activity against Pseudomonas aeruginosa isolate 19056 in neutropenic Swiss mouse thigh infection model assessed as bacterial load in mouse thigh at 40 mg/kg, sc after 24 hrs; assay type: functional, organism-based; design: dose 40 mg/kg; how it was run: as §1
[37] = system: Pseudomonas aeruginosa; test: Antimicrobial activity against Pseudomonas aeruginosa ATCC 27853 in neutropenic Swiss mouse lung infection model assessed as bacterial load in mouse thigh after 2 hrs; assay type: functional, organism-based; conditions: Thigh muscle
[38] = system: Pseudomonas aeruginosa; test: Antimicrobial activity against Pseudomonas aeruginosa PAO1 in neutropenic Swiss mouse lung infection model assessed as bacterial load in mouse thigh after 2 hrs; assay type: functional, organism-based; conditions: Thigh muscle
[39] = system: Pseudomonas aeruginosa; test: Antimicrobial activity against Pseudomonas aeruginosa isolate 19056 in neutropenic Swiss mouse lung infection model assessed as bacterial load in mouse thigh after 2 hrs; assay type: functional, organism-based
How it was run: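 Lung model: neutropenic Swiss mice under isoflurane given 50 µl of ~10^8 CFU/ml early-log suspension intranasally in ~10 µl portions, then held head-up 1 min. Untreated controls killed 2 h post-inoculation; lungs homogenized in 2 ml saline, viable counts by dilution plating on nutrient agar; lower limit 220 CFU/lung.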

[40] = system: Pseudomonas aeruginosa; test: Antimicrobial activity against Pseudomonas aeruginosa ATCC 27853 in neutropenic Swiss mouse lung infection model assessed as bacterial load in mouse thigh at 40 mg/kg, sc after 24 hrs; assay type: functional, organism-based; design: dose 40 mg/kg; how it was run: as §2
[41] = system: Pseudomonas aeruginosa; test: Antimicrobial activity against Pseudomonas aeruginosa PAO1 in neutropenic Swiss mouse lung infection model assessed as bacterial load in mouse thigh at 40 mg/kg, sc after 24 hrs; assay type: functional, organism-based; design: dose 40 mg/kg; how it was run: as §2
[42] = system: Pseudomonas aeruginosa; test: Antimicrobial activity against Pseudomonas aeruginosa ATCC 27853 by broth microdilution method; assay type: functional, organism-based
How it was run: (§5)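 Colistin (sulfate) MIC by broth microdilution; strains stored in tryptone soy broth with 20% glycerol at −80°C and subcultured overnight on horse blood agar at 37°C before use.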

[43] = system: Pseudomonas aeruginosa; test: Antimicrobial activity against Pseudomonas aeruginosa PAO1 by broth microdilution method; assay type: functional, organism-based; how it was run: as §5
[44] = system: Pseudomonas aeruginosa; test: Antimicrobial activity against Pseudomonas aeruginosa isolate 19056 by broth microdilution method; assay type: functional, organism-based; how it was run: as §5

Q: For COLISTIMETHATE SODIUM, which Emax (log10 CFU/organ) [1] is on record?
A: 6.29

Q: And the Emax (log10 CFU/organ) [2]?
A: 5.97

Q: And the Emax (log10 CFU/organ) [3]?
A: 6.23

Q: What about the Emax (log10 CFU/organ) [4] of the same sequence?
A: 7.58

Q: And the Emax (log10 CFU/organ) [5]?
A: 7.36

Q: And the Emax (log10 CFU/organ) [6]?
A: 6.86

Q: And the fAUC/MIC [7]?
A: 17.3

Q: What about the fAUC/MIC [8] of the same sequence?
A: 22.7

Q: And the fAUC/MIC [9]?
A: 31.2

Q: And the fAUC/MIC [10]?
A: 55.1

Q: What about the fAUC/MIC [11] of the same sequence?
A: 14.4

Q: And the fAUC/MIC [12]?
A: 22.8

Q: What about the fAUC/MIC [13] of the same sequence?
A: 36.1

Q: What about the fAUC/MIC [14] of the same sequence?
A: 66.7

Q: And the fAUC/MIC [15]?
A: 8.34

Q: And the fAUC/MIC [16]?
A: 15.6

Q: What about the fAUC/MIC [17] of the same sequence?
A: 27.6

Q: What about the fAUC/MIC [18] of the same sequence?
A: 53.3

Q: What about the fAUC/MIC [19] of the same sequence?
A: 6.43

Q: What about the fAUC/MIC [20] of the same sequence?
A: 15.6

Q: What about the fAUC/MIC [21] of the same sequence?
A: 37.9

Q: And the fAUC/MIC [22]?
A: 105

Q: And the fAUC/MIC [23]?
A: 5.42

Q: And the fAUC/MIC [24]?
A: 16.7

Q: And the fAUC/MIC [25]?
A: 45.9

Q: What about the fAUC/MIC [26] of the same sequence?
A: 135

Q: And the fAUC/MIC [27]?
A: 4.07

Q: And the fAUC/MIC [28]?
A: 12.2

Q: And the fAUC/MIC [29]?
A: 36.9

Q: And the fAUC/MIC [30]?
A: 141

Q: What about the log10cfu [31] of the same sequence?
A: 6.14

Q: And the log10cfu [32]?
A: 6.35

Q: And the log10cfu [33]?
A: 6.26

Q: And the log10cfu [34]?
A: 3.17

Q: What about the log10cfu [35] of the same sequence?
A: 4.01

Q: And the log10cfu [36]?
A: 3.69

Q: And the log10cfu [37]?
A: 6.64

Q: What about the log10cfu [38] of the same sequence?
A: 6.92

Q: What about the log10cfu [39] of the same sequence?
A: 6.43

Q: And the log10cfu [40]?
A: 3.58

Q: And the log10cfu [41]?
A: 3.09

Q: What about the MIC [42] of the same sequence?
A: 1 µg/mL

Q: What about the MIC [43] of the same sequence?
A: 1 µg/mL

Q: What about the MIC [44] of the same sequence?
A: 0.5 µg/mL
